High-throughput results deposited in PubChem by The Scripps Research Institute Molecular Screening Center.
SIAE inh – inhibitors of human sialic acid acetylesterase SIAE | AID 1053197 | SIAE FP-Rh probe binding, fluorescence polarization | Q9HAT2 | inhibition, % at 9.66 µM | 370,000 tested, 0.69% active;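 active means inhibition above a cutoff: mean of compounds within the control limits plus 3 SD of those, cut at about 17% in these data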;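 further: 0% = plate median of compound wells and 100% = probe without SIAE protein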
HTRA1 inh – HTRA1 (human) protease inhibition; 340,000 tested, 0.5% active; inhibition, % at 5.96 µM; recombinant HTRA1, FP-rhodamine activity-based probe, fluorescence polarization; in the data active means inhibition above about 36%;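 further: 0% = enzyme with DMSO and 100% = wells lacking enzyme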
TCR-CD3 inh – blocks the human TCR-CD3 interaction; inhibition, % at 9.4 µM; 360,000 tested, 0.37% active; AID 651800; TAMRA-labeled TCR probe fluorescence, biochemical; in the data active means inhibition above about 19%;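 further: recombinant mutant TCR 2C K166C tagged with TAMRA read by polarization; 0% = receptor in buffer alone and 100% = receptor with positive control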
DAGLB inhibitor – blocks human DAGLB lipase activity; HEK293T DAGLB membrane lysate, EnzChek fluorogenic substrate; inhibition, % at 5.17 µM; 340,000 tested, 0.059% active; in the data active means inhibition above about 34%;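 further: 0% = enzyme with vehicle and 100% = wells lacking enzyme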
ABHD4 inh – ABHD4 (mouse) inhibition, primary FP screen. Q8VD66. purified mABHD4, FP-Rh probe fluorescence polarization. inhibition, % at 8.92 µM. 370,000 tested, 0.54% active;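 active means inhibition exceeding the mean over every tested compound plus 3 SD, cut at about 30% in these data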;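 further: 0% = plate median of compound wells and 100% = S159A mutant with DMSO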
Target sequence (Q8VD66 whole entry, looked up): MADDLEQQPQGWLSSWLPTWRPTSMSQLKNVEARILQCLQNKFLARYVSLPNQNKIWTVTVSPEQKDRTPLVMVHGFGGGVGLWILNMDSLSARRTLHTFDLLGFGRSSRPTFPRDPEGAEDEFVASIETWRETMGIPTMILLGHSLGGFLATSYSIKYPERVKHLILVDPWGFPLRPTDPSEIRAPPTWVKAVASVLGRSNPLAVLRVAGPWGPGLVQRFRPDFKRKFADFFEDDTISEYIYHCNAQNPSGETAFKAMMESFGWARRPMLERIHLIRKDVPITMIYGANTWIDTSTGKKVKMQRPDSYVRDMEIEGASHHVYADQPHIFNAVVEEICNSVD
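Assay system: mouse ABHD4 enzyme, wild type / Also added: fluorescent activity-based probe FP-Rh / Doses: single nominal dose of 8.92 µM, 0.89% DMSO final / Timing: 45 min compound pre-incubation plus 60 min probe step, 25 °C / Signal: FP readout, ex 525 nm / em 598 nm / Control set: S159A mutant/DMSO as 100%, compound-well median as 0%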
SIAE confirm – human SIAE inhibition, confirmation. shares compounds with SIAE inh. SIAE FP-Rh activity-based probe, fluorescence polarization. inhibition, % at 9.66 µM. 2,300 tested, 13% active. AID 1117263;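 active means mean inhibition of the replicates above the hit cutoff set in the primary screen, cut at about 17% in these data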;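 further: 0% = SIAE with DMSO and probe and 100% = probe without SIAE; inhibitors lower polarization as more probe stays unbound to SIAE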
Active calls of the source: *; . = no result given; + = active, no number. Rows were chosen to be rich in hits. Some 1.5% of all compounds tested hit in one or more screens of this group.

SMILES	SIAE inh	HTRA1 inh	TCR-CD3 inh	DAGLB inhibitor	ABHD4 inh	SIAE confirm
Cc1ccc(S(=O)(=O)N(C)[C@H]2C[C@H]3c4cc(-c5ccc6c(c5)OCO6)ccc4CCN3C[C@H]2[C@H](C)O)cc1	-10	.	-5	.	0	.
CCCCCC(=O)NC1CCCCN(Cc2ccccc2C)C1=O (configuration not stated)	2	.	.	.	-1	.
Cn1cccc1-c1cc(C(=O)N/N=C/c2cc(Br)ccc2O)[nH]n1	24*	22	-2	9	2	-6
Nc1cc2[nH]c(=O)c3ccccc3c2cc1Br	5	0	5	3	-4	.
Cc1ccc(Cl)cc1NC(=O)Cn1c(C)csc1=O	23*	2	1	0	6	5
Nc1ccc(-c2nc3ccccc3[nH]2)cc1	9	0	3	2	7	.
O=C(NNC(=O)c1cc2ccccc2o1)c1ccncc1	6	2	7	-1	4	.
O=C(N/N=C/c1c(O)ccc2ccccc12)c1[nH]ncc1Br	19*	33	11	6	17	-5
CCn1c(=O)c(C(=O)NNS(=O)(=O)c2ccc(NC(=O)OC)cc2)c(O)c2ccccc21	7	-4	7	0	0	.
CS(=O)(=O)c1ccccc1C(=O)Nc1ccc(-c2nc3ccccc3[nH]2)cc1	1	-5	0	-1	-4	.
Cc1ccc(OCC(=O)Nc2ccc(S(=O)(=O)N3CCN(C)CC3)cc2)cc1	18*	-4	6	-5	-1	0
COCCNC(=O)C1Nc2ccc(OC(F)(F)F)cc2C2C=CCC12 (configuration not stated)	13	33	3	9	29	.
Clc1ccc(/C=N/Nc2ncnc3nc[nH]c23)cc1	2	3	-1	-3	-2	.
Fc1ccc(-[n+]2nc(Nc3ccccc3)sc2-c2c3ccccc3cc3ccccc23)cc1	1	8	-3	21	29	.
COc1ccc(NC(=O)Nc2nc(C(N)Cc3ccc(C(F)(F)F)cc3)cs2)cc1 (configuration not stated)	29*	.	-6	.	26	16
CCOC(=O)c1c(-c2ccccc2)oc2ccc(O)cc12	-10	-28	-5	-6	-7	.
CCOc1cc(/C=N/NC(=O)c2cccc([N+](=O)[O-])c2)ccc1OS(=O)(=O)c1ccccc1	22*	-6	18	-1	15	-8
Cc1nn(Cc2ccc(Cl)cc2Cl)c(C)c1NC(=O)CCl	-5	-1	-3	2	-2	.
O=C(NC(=S)NCc1ccccc1)c1ccccc1F	-12	-14	-3	-4	-7	.
O=C1c2ccccc2C(=O)c2cc(N3CCCCC3)ccc21	22*	1	-31	24	-19	42*
O=C(N[C@H](C(=O)N1CCC[C@H]1C(=O)NC1CCCC1)C1CCCCC1)c1ccc(Cl)cc1Cl	-7	.	13	.	-1	.
CC(C)CNC(=O)OCc1cn(Cc2ccc(F)c(F)c2)nn1	-5	.	.	.	-3	.
COc1ccc(-c2cc(C(F)(F)F)nc(N3CCCCC3)n2)cc1OC	19*	2	5	-3	2	-4
COc1ccc(-c2noc(-c3ccc4c(c3)OCO4)n2)cc1	-1	-2	-3	-3	-2	.
CC(C)=NNc1cc([N+](=O)[O-])cc2c1C(=O)N(C)S2=O (configuration not stated)	17*	4	-2	8	5	1
SMILES	SIAE inh	HTRA1 inh	TCR-CD3 inh	DAGLB inhibitor	ABHD4 inh	SIAE confirm
O=C(Nc1ccc(F)cc1F)C1CCCN1S(=O)(=O)c1cccnc1 (configuration not stated)	-1	.	.	.	1	.
COC(=O)c1cc(-c2ccc(F)c(Cl)c2)c(=O)n2c1CCC2	-5	.	.	.	11	.
CCCCCCCCN1C(=O)[C@@H](CC(=O)N2CCCCC2)C[C@@]2(C(=O)OC)C1=C[C@H](C(C)(C)C)O[C@@H]2C	13	.	4	.	3	.
C=CCN=C1NC(CCc2ccccc2)C(C(=O)OC)=C(C)N1Cc1cccc(C(F)(F)F)c1 (configuration not stated)	7	.	3	.	14	.
C[C@H](NC(=O)CCn1nnc2ccccc2c1=O)C(=O)O	3	9	11	0	2	.
CCN(CC)c1ccc(/C=N/NC(=O)c2nnn(-c3nonc3N)c2C(C)C)c(O)c1	17*	35	-5	7	18	5
COc1ccc(CNC(=O)CCNC(=O)N2CC(=O)Nc3ccccc32)cc1	+	-1	-4	0	-2	4
CC#CCCCC(=O)Nc1ccccc1C(=O)O	19*	4	7	2	-2	3
CCN(CC)CC(=O)N1c2ccccc2Sc2ccccc21	-8	1	7	2	0	.
Cc1cc(Oc2cccnc2)ccc1NC(=O)Cc1c[nH]c2ccccc12	4	.	-12	.	-12	.
CSCCC(NC(=O)COc1ccccc1)C(=O)N1CCN(c2ccccc2O)CC1 (configuration not stated)	18*	-2	-4	-4	2	7
O=C1C2C3C=CC(C3=C3CCCCC3)C2C(=O)N1c1ccccc1 (configuration not stated)	19*	-3	-3	-3	1	2
CN(C)c1ccc(C(CNS(=O)(=O)c2ccc(F)c(F)c2)c2c[nH]c3ccccc23)cc1 (configuration not stated)	27*	11	4	5	-10	3
CC(OC(=O)C1CCN(S(=O)(=O)c2ccc(Cl)cc2)CC1)C(=O)NC1CCCCC1C (configuration not stated)	19*	-4	4	2	2	-2
CNc1cccnc1C=NNC(N)=S	5	3	0	-4	3	.
CCOC(=O)c1cnc(SCC(=O)OCC(=O)NC2CCS(=O)(=O)C2)nc1N (configuration not stated)	18*	-2	-3	1	6	-5
COc1cc(OC)cc(C(=O)NNC(=O)c2ccc(S(=O)(=O)N(C)c3ccccc3OC)cc2)c1	-1	-8	-5	-2	0	.
C[C@H](NC(=O)CCCn1nnc2ccccc2c1=O)C(=O)O	17*	0	0	-1	9	0
O=S(=O)(c1ccc(N2CCCCCC2)nc1)N1CCCC1	20*	5	-2	-2	1	-1
CCOc1ccc(CNC(=O)c2cccc(NC(=O)C3=C(C)OCCS3)c2)cc1	1	-10	3	-1	3	.
Cc1ccc2c(c1)-c1c(cnn1CC(=O)NCCc1ccc(Cl)cc1)CO2	6	.	.	.	0	.
CCCCCCCCN1C(=O)[C@@H](CC(=O)NCC23CC4CC(CC(C4)C2)C3)C[C@@]2(C(=O)OC)C1=C[C@H](C(C)(C)C)O[C@@H]2C	1	.	-4	.	-1	.
Cc1c(COC(=O)NC(C)C)c(COC(=O)NC(C)C)c2n1CS(=O)(=O)C2	-2	.	4	.	-3	.
CCOC(=O)N1CCN(S(=O)(=O)c2ccc(C)c(C(=O)NC3CCCCC3)c2)CC1	19*	10	4	1	4	-6
Cc1[nH]n(-c2ccccc2)c(=O)c1/C=N/NC(=O)c1cccc([N+](=O)[O-])c1	20*	5	-5	3	10	-1
Cc1cc(C)nc(SCC(=O)Nc2ncc3c(n2)CCCC3=O)n1	47*	10	2	1	5	-5
COc1cccc(NC(=S)N/N=C2\CC(C)(C)Oc3ccc(O)cc32)c1	36*	2	-2	0	9	21*
